# Laboratory results: ChEMBL document CHEMBL1255303, “In vitro and in vivo antifungal activities of T-2307, a novel arylamidine” (2008)
# Key:
# Assay type in all cases: functional
# Candida albicans [1] = assay: Antifungal activity against Candida albicans ATCC 90028 after 48 hrs by broth microdilution method; conditions: ATCC 90028, 48 h
# How it was run: (§1)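 CLSI M27-A2 (yeasts) / M38-A (moulds) broth microdilution in RPMI 1640 buffered to pH 7.0 with 0.165 M MOPS. Malassezia furfur got the same medium supplemented with glucose, bile salts, glycerol, glycerol monostearate and Tween 20. Final inoculum 0.65 × 10^3–2.5 × 10^3 CFU/ml for yeasts and 0.87 × 10^4–3.8 × 10^4 CFU/ml for filamentous fungi. Incubation at 35°C except M. racemosus and F. solani, which were held at 30°C.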
# Candida dubliniensis = assay: Antifungal activity against Candida dubliniensis ATCC MYA-577 after 48 hrs by broth microdilution method; conditions: ATCC MYA-577, 48 h; how it was run: as §1
# [2] = tested on: Meyerozyma guilliermondii; assay: Antifungal activity against Candida guilliermondii IFO 10279 after 48 hrs by broth microdilution method; conditions: IFO 10279, 48 h; how it was run: as §1
# Pichia kudriavzevii [3] = assay: Antifungal activity against Candida krusei IFO 0584 after 48 hrs by broth microdilution method; conditions: IFO 0584, 48 h; how it was run: as §1
# Cryptococcus neoformans [4] = assay: Antifungal activity against Cryptococcus neoformans ATCC 90112 after 72 hrs by broth microdilution method; conditions: ATCC 90112, 72 h
# How it was run: (§2)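 CLSI M27-A2 (yeasts) or M38-A (A. fumigatus) broth microdilution in RPMI 1640 buffered to pH 7.0 with 0.165 M MOPS. Final inocula were 0.65–2.5 × 10^3 CFU/ml for yeasts and 0.87–3.8 × 10^4 CFU/ml for filamentous fungi. Incubation was at 35°C for about 48 h (72 h for C. neoformans). MIC was the lowest concentration giving a prominent (~50%) turbidity drop versus growth control; amphotericin B required complete inhibition.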
# Cryptococcus neoformans [5] = assay: Antifungal activity against Cryptococcus neoformans TIMM 0354 after 72 hrs by broth microdilution method; conditions: TIMM 0354, 72 h; how it was run: as §2
# Saccharomyces cerevisiae = assay: Antifungal activity against Saccharomyces cerevisiae ATCC 24657 after 48 hrs by broth microdilution method; conditions: ATCC 24657, 48 h; how it was run: as §1
# Trichosporon asahii = assay: Antifungal activity against Trichosporon asahii JCM 2466 after 48 hrs by broth microdilution method; conditions: JCM 2466, 48 h; how it was run: as §1
# Aspergillus fumigatus [6] = assay: Antifungal activity against Aspergillus fumigatus IFM 46895 after 48 hrs by broth microdilution method; conditions: IFM 46895, 48 h; how it was run: as §1
# Scedosporium boydii = assay: Antifungal activity against Pseudallescheria boydii NBRC 32229 after 72 hrs by broth microdilution method; conditions: NBRC 32229, 72 h; how it was run: as §1
# Rhizopus arrhizus = assay: Antifungal activity against Rhizopus oryzae NBRC 31005 after 24 hrs by broth microdilution method; conditions: NBRC 31005, 24 h; how it was run: as §1
# Lichtheimia corymbifera = assay: Antifungal activity against Absidia corymbifera NBRC 4009 after 24 hrs by broth microdilution method; conditions: NBRC 4009, 24 h; how it was run: as §1
# Candida albicans [7] = assay: Antifungal activity against Candida albicans ATCC 64124 after 47 hrs by broth microdilution method; conditions: ATCC 64124, 47 h
# How it was run: (§3)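 Fluconazole-resistant or susceptible-dose-dependent ATCC C. albicans strains were tested by CLSI M27-A2 broth microdilution in RPMI 1640–0.165 M MOPS, pH 7.0, with a final inoculum of 1.1–1.5 × 10^3 CFU/ml at 35°C for about 47 h. MIC was the lowest concentration with a prominent (~50%) turbidity decrease relative to growth control; amphotericin B was read at complete inhibition.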
# Candida albicans [8] = assay: Antifungal activity against Candida albicans ATCC 64550 after 47 hrs by broth microdilution method; conditions: ATCC 64550, 47 h
# How it was run: (§4)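 Fluconazole-resistant or susceptible-dose-dependent C. albicans ATCC strains were tested by broth microdilution in RPMI 1640-MOPS. Inoculum was 1.1 × 10^3–1.5 × 10^3 CFU/ml, with incubation at 35°C for about 47 h. Yeast MIC was read as about 50% turbidity decrease relative to growth control, except amphotericin B, read at complete inhibition.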
# Candida albicans [9] = assay: Antifungal activity against Candida albicans ATCC 96901 after 47 hrs by broth microdilution method; conditions: ATCC 96901, 47 h; how it was run: as §3
# Candida albicans [10] = assay: Antifungal activity against Candida albicans ATCC MYA-574 after 47 hrs by broth microdilution method; conditions: ATCC MYA-574, 47 h; how it was run: as §4
# Candida albicans [11] = assay: Antifungal activity against Candida albicans ATCC MYA-575 after 47 hrs by broth microdilution method; conditions: ATCC MYA-575, 47 h; how it was run: as §3
# Pichia kudriavzevii [12] = assay: Antifungal activity against Candida krusei clinical isolates after 48 hrs by broth microdilution method
# How it was run: (§5)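 Japanese hospital Candida isolates were tested by CLSI M27-A2 broth microdilution in RPMI 1640–MOPS, pH 7.0, with inocula of 0.57–2.5 × 10^3 CFU/ml at 35°C for about 48 h. Inocula came from 24-h potato dextrose agar cultures. MIC was the lowest concentration with about 50% turbidity reduction versus growth control (complete inhibition for amphotericin B). Range, MIC50 and MIC90 were reported.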
# Candida parapsilosis = assay: Antifungal activity against Candida parapsilosis clinical isolates after 48 hrs by broth microdilution method; conditions: Lodderomyces parapsilosis; how it was run: as §5
# Candida tropicalis = assay: Antifungal activity against Candida tropicalis clinical isolates after 48 hrs by broth microdilution method
# How it was run: (§6)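 Clinical isolates from Japanese hospitals or culture collections were tested by broth microdilution in RPMI 1640-MOPS. Inoculum was 0.57 × 10^3–2.5 × 10^3 CFU/ml for yeasts and 0.4 × 10^4–3.3 × 10^4 CFU/ml for filamentous fungi. Incubation was at 35°C for about 48 h, or 72 h where footnoted. Results were summarised as MIC range, MIC50 and MIC90.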
# Cryptococcus neoformans [13] = assay: Antifungal activity against Cryptococcus neoformans clinical isolates after 72 hrs by broth microdilution method; how it was run: as §6
# Aspergillus fumigatus [14] = assay: Antifungal activity against Aspergillus fumigatus clinical isolates after 48 hrs by broth microdilution method; how it was run: as §6
# Aspergillus fumigatus [15] = assay: Antifungal activity against Aspergillus fumigatus IFM 46895 infected ICR mouse after 6 days; conditions: IFM 46895, 144 h
# How it was run: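 Male ICR mice, 4 weeks old and SPF, were made neutropenic with intraperitoneal cyclophosphamide. The schedule was 200 mg/kg on day −3 (day −4 for Cryptococcus) plus 100 mg/kg on day +1. Infection was by tail-vein injection of 0.2 ml suspension: C. albicans 3.0 × 10^4, C. neoformans 9.1 × 10^4, A. fumigatus conidia 8.4 × 10^4 CFU/mouse. Drugs were given subcutaneously once daily for 7 days from 2 h post-infection; controls received saline. Groups had 8–10 mice.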
smiles,measurement,setting,value
C[C@@H]1[C@H](O)[C@@H](C)/C=C/C=C/C=C/C=C/C=C/C=C/C=C/[C@H](O[C@@H]2O[C@H](C)[C@@H](O)[C@H](N)[C@@H]2O)C[C@@H]2O[C@](O)(C[C@@H](O)C[C@@H](O)[C@H](O)CC[C@@H](O)C[C@@H](O)CC(=O)O[C@H]1C)C[C@H](O)[C@H]2C(=O)O [AMPHOTERICIN B],MFC,Candida albicans [1],1 µg/mL
same,MIC,Candida albicans [1],1 µg/mL
same,MFC,Candida dubliniensis,2 µg/mL
same,MIC,Candida dubliniensis,1 µg/mL
same,MFC,[2],1 µg/mL
same,MIC,[2],0.5 µg/mL
same,MFC,Pichia kudriavzevii [3],2 µg/mL
same,MIC,Pichia kudriavzevii [3],2 µg/mL
same,MFC,Cryptococcus neoformans [4],1 µg/mL
same,MIC,Cryptococcus neoformans [4],1 µg/mL
same,MFC,Cryptococcus neoformans [5],1 µg/mL
same,MIC,Cryptococcus neoformans [5],1 µg/mL
same,MFC,Saccharomyces cerevisiae,2 µg/mL
same,MIC,Saccharomyces cerevisiae,1 µg/mL
same,MFC,Trichosporon asahii,4 µg/mL
same,MIC,Trichosporon asahii,2 µg/mL
same,MFC,Aspergillus fumigatus [6],2 µg/mL
same,MIC,Aspergillus fumigatus [6],2 µg/mL
same,MFC,Scedosporium boydii,> 64 µg/mL
same,MIC,Scedosporium boydii,> 64 µg/mL
same,MFC,Rhizopus arrhizus,1 µg/mL
same,MIC,Rhizopus arrhizus,1 µg/mL
same,MFC,Lichtheimia corymbifera,> 64 µg/mL
same,MIC,Lichtheimia corymbifera,2 µg/mL
same,MIC,Candida albicans [7],2 µg/mL
same,MIC,Candida albicans [8],1 µg/mL
same,MIC,Candida albicans [9],1 µg/mL
same,MIC,Candida albicans [10],1 µg/mL
same,MIC,Candida albicans [11],2 µg/mL
same,MIC,Pichia kudriavzevii [12],2 µg/mL
same,MIC50,Pichia kudriavzevii [12],2 µg/mL
same,MIC90,Pichia kudriavzevii [12],2 µg/mL
same,MIC50,Candida parapsilosis,2 µg/mL
same,MIC90,Candida parapsilosis,2 µg/mL
same,MIC,Candida tropicalis,1 µg/mL
same,MIC50,Candida tropicalis,1 µg/mL
same,MIC90,Candida tropicalis,2 µg/mL
same,MIC,Cryptococcus neoformans [13],1 µg/mL
same,MIC50,Cryptococcus neoformans [13],1 µg/mL
same,MIC90,Cryptococcus neoformans [13],1 µg/mL
same,MIC50,Aspergillus fumigatus [14],2 µg/mL
same,MIC90,Aspergillus fumigatus [14],2 µg/mL
same,ED50,Aspergillus fumigatus [15],0.289 mg/kg
C[C@@H](c1ncncc1F)[C@](O)(Cn1cncn1)c1ccc(F)cc1F [VORICONAZOLE],MFC,Candida albicans [1],> 64 µg/mL
same,MIC,Candida albicans [1],0.0039 µg/mL
same,MFC,Candida dubliniensis,> 64 µg/mL
same,MIC,Candida dubliniensis,0.0078 µg/mL
same,MFC,[2],0.5 µg/mL
same,MIC,[2],0.0625 µg/mL
same,MFC,Pichia kudriavzevii [3],2 µg/mL
same,MIC,Pichia kudriavzevii [3],0.125 µg/mL
same,MFC,Cryptococcus neoformans [4],> 64 µg/mL
same,MIC,Cryptococcus neoformans [4],0.0313 µg/mL
same,MFC,Cryptococcus neoformans [5],> 64 µg/mL
same,MIC,Cryptococcus neoformans [5],0.0313 µg/mL
same,MFC,Saccharomyces cerevisiae,> 64 µg/mL
same,MIC,Saccharomyces cerevisiae,0.125 µg/mL
same,MFC,Trichosporon asahii,> 64 µg/mL
same,MIC,Trichosporon asahii,0.0625 µg/mL
same,MFC,Aspergillus fumigatus [6],4 µg/mL
same,MIC,Aspergillus fumigatus [6],0.5 µg/mL
same,MFC,Scedosporium boydii,> 64 µg/mL
same,MIC,Scedosporium boydii,1 µg/mL
same,MFC,Rhizopus arrhizus,32 µg/mL
same,MIC,Rhizopus arrhizus,8 µg/mL
same,MFC,Lichtheimia corymbifera,> 64 µg/mL
same,MIC,Lichtheimia corymbifera,32 µg/mL
same,MIC,Candida albicans [7],16 µg/mL
same,MIC,Candida albicans [8],0.25 µg/mL
same,MIC,Candida albicans [9],0.5 µg/mL
same,MIC,Candida albicans [10],0.25 µg/mL
same,MIC,Candida albicans [11],0.0625 µg/mL
same,MIC50,Pichia kudriavzevii [12],0.5 µg/mL
same,MIC90,Pichia kudriavzevii [12],0.5 µg/mL
same,MIC50,Candida parapsilosis,0.0156 µg/mL
same,MIC90,Candida parapsilosis,0.0313 µg/mL
same,MIC50,Candida tropicalis,0.0625 µg/mL
same,MIC90,Candida tropicalis,0.0625 µg/mL
same,MIC50,Cryptococcus neoformans [13],0.0313 µg/mL
same,MIC90,Cryptococcus neoformans [13],0.0625 µg/mL
same,MIC50,Aspergillus fumigatus [14],1 µg/mL
same,MIC90,Aspergillus fumigatus [14],1 µg/mL
